Data taken from the EternaBench riboswitch data.

Tested on: MS2 coat protein
Assay: apparent Kd, MS2 coat protein; higher = weaker binding; RNA-MaP array; FMN 200 µM where present
How it was run: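 Green signal from SNAP-549-labelled MS2 coat protein was normalised to red-channel RNA signal and to the median Fmax of control clusters. The protein was titrated from 0.7 or 1.5 nM, doubling to 3 µM, without and then with constant ligand, over designs transcribed by stalled E. coli RNA polymerase on Illumina sequencing-chip clusters, in 100 mM Tris-HCl pH 7.5, 80 mM KCl, 4 mM MgCl2, BSA, DTT, yeast tRNA and Tween-20. The apparent Kd is the median of filtered per-cluster binding-curve fits.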

[1] = designed as: OFF switch for flavin mononucleotide, no ligand
[2] = ligand present: flavin mononucleotide, designed as: OFF switch for flavin mononucleotide
[3] = designed as: ON switch for flavin mononucleotide, no ligand
[4] = ligand present: flavin mononucleotide, designed as: ON switch for flavin mononucleotide

UAAGUCGGAGAUAAUAAUGAUUACAUGAGGAUCACCCAUGUAUAGGAUAUCGUCAGGAAUACUGACGAGAAGGAUACAACCGAC
apparent Kd [1]: 17.9 nM | apparent Kd [2]: 25.8 nM

UAAGUUGAGGAGAAGGGAGCACAUGAGGAUCACCCAUGUGGUUCUUUGUGCUCAGGAUAUCCAUGGAGCGCCGACGCGUUCCCG
apparent Kd [1]: 89.2 nM | apparent Kd [2]: 15.6 nM

UAAGUUUAGGUAGGAUAUACUUUAAAUUUCUCUAUCCAUACAUGAGGAUCACCCAUGUUUACAUUGUAGAAGGACCACUAUGUU
apparent Kd [1]: 24.6 nM | apparent Kd [2]: 20.4 nM

UAAGUUUUGGUAGGAUAUACUUUAAAUUUCUCUAUCCAUACAUGAGGAUCACCCAUGUUUACAUUGUAGAAGGACCACUAUGUU
apparent Kd [1]: 24.6 nM | apparent Kd [2]: 19.7 nM

UAAUAAAGUGUGAGGAUAUGCUGGUCCUUGGAUCAGCAGAAGGCACAUGAGGAUCACCCAUGUAAUAUAUAUAU
apparent Kd [1]: 87.7 nM | apparent Kd [2]: 223 nM

UAAUAUCUGUAGGAUAUCGGUGGAGCACACGUAUGAGAAGGGCAGACAUGAGGAUCACCCAUGUAUAGGGUCCG
apparent Kd [1]: 26.8 nM | apparent Kd [2]: 41 nM

UAAUAUUUAUGAUAUUAUUACAGUAGAAGGCUAUACAUGUGGAUACAUGAGGAUCACCCAUGUAUAGAGGAUAUAUACAUAUAU
apparent Kd [1]: 964 nM | apparent Kd [2]: 351 nM

UAAUCUCAGAUAGGAUAUAUAGGAUAACUUAAGACCUAACAUGAGGAUCACCCAUGUGAUUAUUCGUAGAAGGAUCAUUGAACC
apparent Kd [3]: 206 nM | apparent Kd [4]: 217 nM

UAAUGACAUGUAGGAUAUCGAGGCCUAUGGCCUCGAGAAGGACAUGAGGAUCACCCAUGUAUUCCGAAUGAAUCAAAUAAUAAA
apparent Kd [1]: 15.6 nM | apparent Kd [2]: 30.8 nM

UAAUUGUGAGGAUAUUCGUAGUACACGGAGACGUGUAUUACGGAGAAGGCACAUGAGGAUCACCCAUGUUCCUU
apparent Kd [1]: 18.2 nM | apparent Kd [2]: 89.4 nM

UACAGCGUAGAUAAUAAUGAAUACAUGAGGAUCACCCAUGUAUAGGAUAUGCAGUGGAAUACACUGCAGAAGGAUACAUCGCUG
apparent Kd [1]: 16.4 nM | apparent Kd [2]: 23 nM

UACAUGAGGAUCACCCAUGUUUUGUCGUGUAUGGUAUUUAUCUAGGAUAUCAAUGAAUUUAUUUAUGAGAAGGAGAAUAUUAAU
apparent Kd [1]: 40 nM | apparent Kd [2]: 37.5 nM

UACCCUUGUGAGAAGGCGCCGCAGAUUUUACGGCGAGGAUAUCACAUGAGGAUCACCCAUGUUCCUGAGCCUACAAGUGUGGGC
apparent Kd [1]: 338 nM | apparent Kd [2]: 313 nM

UACUAUAAGGAGGAUAUCGUAUCGGAGACGAUACGAGAAGGCUUAACAUGAGGAUCACCCAUGUUCUUCAAUAU
apparent Kd [1]: 15.3 nM | apparent Kd [2]: 18.3 nM

UACUUGUCAGGAUAUCUUACAUUUGCAUUAUAGCAACUCUUGGAGAAGGGACAUGAGGAUCACCCAUGUUUGGU
apparent Kd [1]: 70.8 nM | apparent Kd [2]: 317 nM

UAGAAACAUGAGGAUCACCCAUGUGGGUUAAACACAGGAUAUCACGCCAAAAGAAAAGCGUGAGAAGGGUGACCGA
apparent Kd [3]: 86.4 nM | apparent Kd [4]: 717 nM

UAGAAAGAUUAAUAUGAUUACAUGAGGAUCACCCAUGUAUAUAAGGAUAUCGACGUCAAUGACGUCGAGAAGGUAUAUACAUAA
apparent Kd [1]: 66.3 nM | apparent Kd [2]: 198 nM

UAGAUGGGAGGAUAUGCAUAGAUACAGAUUCGUGUAGUGCUACAUGAGGAUCACCCAUGUAGAAGGCCCGUCUU
apparent Kd [1]: 14.8 nM | apparent Kd [2]: 37.6 nM

UAGCUCGUGUGAGGAUAUGCCGCCGUUUCGGCUGCAGAAGGUGCUACGUUACAUGAGGAUCACCCAUGUCUCUGUUGUUUCGUC
apparent Kd [3]: 32.5 nM | apparent Kd [4]: 30.5 nM

UAGGACUACGUAGGAUAUUAAAUCAUGUACUACAUGAGGAUCACCCAUGUUAAUUUAACAUCAGCUGAGAAGGACGUGGUAAAU
apparent Kd [3]: 120 nM | apparent Kd [4]: 58.5 nM

UAGGAGUACGUAGGAUAUGUAGGAUAUUCCUACAUGAGGAUCACCCAUGUAUGCAUGGAAGAAGGACAGAAGGACGUGCUCCUU
apparent Kd [3]: 200 nM | apparent Kd [4]: 13.2 nM

UAGGAGUCAGGAUAUGCGAGAGAUUGAAGUAUGGGAUGUGAGCAGAAGGGACAUGAGGAUCACCCAUGUAUGGA
apparent Kd [1]: 167 nM | apparent Kd [2]: 150 nM

UAGGGAGGAGGGAGGGAGACAUGAGGAUCACCCAUGUAAUGUCAGGAUAUUCUCAUAUUAUAUUAGGAGAAGGGAUACAUAUCU
apparent Kd [1]: 49.7 nM | apparent Kd [2]: 24.7 nM

UAGUAUAAGGGCAUUACACAUGAGGAUCACCCAUGUACGUUAGAGGAUAUGCAUUACAGUCGAACGUAGAAGGUUAGAGAAGGG
apparent Kd [1]: 168 nM | apparent Kd [2]: 157 nM

UAGUAUUAACGAGGAUAUAAUAUGUUCAAUUUUUUAUAUUGUUUACAUGAGGAUCACCCAUGUUAUUAGAAGGCGUAUGGGAUU
apparent Kd [3]: 67.2 nM | apparent Kd [4]: 58.8 nM

UAGUCGGUAGAUAAUAAUGAAUACAUGAGGAUCACCCAUGUAUAGGAUAUCGUCAGGAAUACUGACGAGAAGGAUACAUCCGAC
apparent Kd [1]: 16.1 nM | apparent Kd [2]: 18.4 nM

UAUAAAUUAAAAGGAUAUUCAUACCGGAAACGGACAUGAGGAUCACCCAUGUGGCGAAAGCCUUGGGAGAAGGUAUUAAAUAAU
apparent Kd [3]: 268 nM | apparent Kd [4]: 263 nM

UAUAACAUGAGGAUCACCCAUGUGGUCGUCGUGGCCCUGUGACAGGAUAUCGGAGUUGGAGCAUACGAGAAGGGUUACGCGGCC
apparent Kd [1]: 10.5 nM | apparent Kd [2]: 12.4 nM

UAUAAGUCUCAUGUAACAUGAGGAUCACCCAUGUCAUAUUGUAGAAGGAUGAUAUUAUGUAUAUCAUAGGAUAUACUAUAAGAU
apparent Kd [1]: 21.2 nM | apparent Kd [2]: 23.3 nM

UAUAUAUAGGCAGGAUAUACAUGAAUAUAUAUAAUAUAAUAUAAUGUAACAUGAGGAUCACCCAUGUAGAAGGGCCAAUAUAUA
apparent Kd [1]: 30.6 nM | apparent Kd [2]: 59.9 nM

UAUAUAUAGGCAGGAUAUACAUGUAUAUAUAAUAUAUUAUAUAAUAUUACAUGAGGAUCACCCAUGUAGAAGGGCCAUAAUAUA
apparent Kd [1]: 48.3 nM | apparent Kd [2]: 66.9 nM

UAUAUAUAGUAAGGAUAUGUAAUUACUUUAUAAACAGAAGGUACUGACAUGAGGAUCACCCAUGUUUUAGUGUGGGCAUGUAGA
apparent Kd [1]: 87 nM | apparent Kd [2]: 113 nM

UAUAUAUAGUAAGGAUAUGUAAUUAUUUGAUAAACAGAAGGUACUGACAUGAGGAUCACCCAUGUUUUAGUGUGGGCAUGUAGA
apparent Kd [1]: 88.2 nM | apparent Kd [2]: 138 nM

UAUAUAUAGUAAGGAUAUGUAUAUAUUAUAUAAACAGAAGGUACUGACAUGAGGAUCACCCAUGUUUUAGUGUGGGCAUGUAGA
apparent Kd [1]: 67.8 nM | apparent Kd [2]: 98.9 nM

UAUAUAUAGUAAGGAUAUGUAUAUAUUUCAUAAACAGAAGGUACUGACAUGAGGAUCACCCAUGUUUUAGUGUGGGCAUGUAGA
apparent Kd [1]: 60.1 nM | apparent Kd [2]: 83.8 nM

UAUAUAUAGUAAGGAUAUGUAUUAAUUUGAUAAACAGAAGGUACUGACAUGAGGAUCACCCAUGUUUUAGUGUGGGCAUGUAGA
apparent Kd [1]: 98.9 nM | apparent Kd [2]: 164 nM

UAUAUAUAGUAAGGAUAUGUAUUAAUUUUAUUAACAGAAGGUACUGACAUGAGGAUCACCCAUGUUUUAGUGUGGGCAUGUAGA
apparent Kd [1]: 84.2 nM | apparent Kd [2]: 149 nM

UAUAUAUAGUAAGGAUAUGUAUUUAUAUUAUAAACAGAAGGUACUGACAUGAGGAUCACCCAUGUUUUAGUGUGGGCAUGUAGA
apparent Kd [1]: 77.9 nM | apparent Kd [2]: 114 nM

UAUAUAUAGUAAGGAUAUGUAUUUAUUUCAUAAACAGAAGGUACUGACAUGAGGAUCACCCAUGUUUUAGUGUGGGCAUGUAGA
apparent Kd [1]: 81.8 nM | apparent Kd [2]: 121 nM

UAUAUUAACAAGAAGGCUAACAUGAGGAUCACCCAUGUUGUACAUGGAUAUAGAGGAUAUUGCUAAUAAUUAUUUAUCAUAAUU
apparent Kd [1]: 20.4 nM | apparent Kd [2]: 18.3 nM

UAUAUUUAUGUAGGAUAUGGUAUAUAAAAUAUACCAGAAGGACAUGAGGAUCACCCAUGUAUGAAAUUCCAUAAUUGCCGUGUA
apparent Kd [1]: 12.7 nM | apparent Kd [2]: 14.8 nM

UAUGUGUCAGGAUAUUGUUAAUUUAGUUGUUUGUAUUAGUUCGAGAAGGGACAUGAGGAUCACCCAUGUUGUUU
apparent Kd [1]: 31.9 nM

UAUGUUGUUGUGAGGAUAUACUUUGUUUGACCGUAGUAGAAGGCACAUGAGGAUCACCCAUGUAGAUUUUUGGU
apparent Kd [1]: 9.74 nM | apparent Kd [2]: 13.6 nM

UAUUAACACGAAGGAUAUGGUUACAUGAGGAUCACCCAUGUAUGUAUAUUGAUCUAGAUUUUUAACCAGAAGGUCGUGAGUAAA
apparent Kd [1]: 50.8 nM | apparent Kd [2]: 72.2 nM

UAUUAAUGCAAGGAUAUGCUAUUAAUUUUUUUUGCAGAAGGUGCAACAUGAGGAUCACCCAUGUUUGAGGGUAU
apparent Kd [1]: 66.8 nM | apparent Kd [2]: 67.8 nM

UAUUGAGCAGGAUAUUAACGGGUUUACAUGAGGAUCACCCAUGUGGUCCCGUGUUAGCUAUAAGAAGGGCUGAUGA
apparent Kd [1]: 35.5 nM | apparent Kd [2]: 120 nM

UAUUGUUCCUGAGGAUAUCAGUUGUUUGCAUUAUGAGAAGGCAGUACAUGAGGAUCACCCAUGUUGGGAUUUGAUAGAAUGAUA
apparent Kd [3]: 185 nM | apparent Kd [4]: 195 nM

UAUUUAAUCAUAGGAUAUAGUGUGUAAUUUGGACUAGAAGGAUGUAACAUGAGGAUCACCCAUGUGGUAAAUGGGAUACAUUCC
apparent Kd [3]: 125 nM | apparent Kd [4]: 132 nM

UAUUUACAUGAGGAUCACCCAUGUCAGGAUAUGCGUCUAUCGUCGAAAGACGAUAGUUGCAGAAGGGACAAUAU
apparent Kd [1]: 62.8 nM | apparent Kd [2]: 123 nM

UAUUUACAUGAGGAUCACCCAUGUCAGGAUAUGCUUCUAUCGUCGAAAGACGAUAGUUGCAGAAGGGACAAUAU
apparent Kd [1]: 58.6 nM | apparent Kd [2]: 106 nM

UAUUUUAACUAAGGAUAUCUAUAUUAAUUUGAAACAUGAGGAUCACCCAUGUUCAUGGGUUUAUAAGAGAAGGUAGAUGAAUAA
apparent Kd [3]: 48.7 nM | apparent Kd [4]: 20.7 nM

UCAAAUGCCGUAGGAUAUAAUGUGCGCCGUCCGUGAGAUGUAAAUUGACAUGAGGAUCACCCAUGUUAGAAGGGCGGCAUCAGC
apparent Kd [1]: 5.88 nM | apparent Kd [2]: 5.92 nM

UCACAGUCAGGAUAUUCUGUGUAGGUUGCGCCUCAAGCACUGAAGAAGGGACAUGAGGAUCACCCAUGUUCCUC
apparent Kd [1]: 15.5 nM | apparent Kd [2]: 18.7 nM

UCAGGAGUCACAGGAUAUCCGGCAUAGCAUACAGGAGAAGGGUGAUCACAAGCACAUGAGGAUCACCCAUGUGACAUUUGUGGA
apparent Kd [3]: 115 nM | apparent Kd [4]: 49.5 nM

UCAGGCUUCGAGAAGGACAUGAGGAUCACCCAUGUGCGUGUGAAGCAGCCGUGAGGCUGCAUCAUGUAGGAUAUCGGAGUCUGC
apparent Kd [1]: 82 nM | apparent Kd [2]: 418 nM
